What all share (assay type): cell-based
The target of assay [1] is T1, Glutamate receptor 3 (Homo sapiens, UniProt P42263). Nature of the assay: Blockade of whole cell current in GluA3i-G (unknown origin) transfected in HEK293 cells assessed as opening of conductance level O2 measured at -60 mV in presence of glutamate at 2 uM by whole cell patch clamp assay. To be noted: filed as negative allosteric modulator. The essentials:
(§1)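 Single homomeric GluA3i-G channels (flip, G at R/G editing site) were recorded cell-attached for 10–45 min in 5 mM L-glutamate plus 150–200 μM cyclothiazide to block desensitization. Inhibitor at 1 or 2 μM was coapplied with glutamate, and analysis used the steady-state segment. Amplitudes were fitted to closed and O1–O4 conductance levels. Fractional occupancy per level is reported as mean ± SD over 2–3 patches.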

The target in assay [2] is T1, Glutamate receptor 3. Nature of the assay: Blockade of whole cell current in GluA3i-G (unknown origin) transfected in HEK293 cells assessed as fractional occupancy at level O2 by measuring ratio at -60 mV in presence of glutamate at 1 uM by whole cell patch clamp assay (RVB = 0.23 +/- 0.051). To be noted: filed as negative allosteric modulator. The essentials: as §1
A general note: The patch-clamp technique gives a direct electrical read-out from membranes.

The target of assay [3] is T1, Glutamate receptor 3. Nature of the assay: Blockade of whole cell current in GluA3i-G (unknown origin) transfected in HEK293 cells assessed as opening of conductance level O2 measured at -60 mV in presence of glutamate at 1 uM by whole cell patch clamp assay. The note with it: filed as negative allosteric modulator. In short, it runs like this: as §1
The target in assay [4] is T1, Glutamate receptor 3. Nature of the assay: Blockade of whole cell current in GluA3i-G (unknown origin) transfected in HEK293 cells assessed as opening of conductance level O3 measured at -60 mV in presence of glutamate at 1 uM by whole cell patch clamp assay. In short, it runs like this: as §1
Assay [5] deals with T1, Glutamate receptor 3. Nature of the assay: Blockade of whole cell current in GluA3i-G (unknown origin) transfected in HEK293 cells assessed as opening of conductance level O3 measured at -60 mV in presence of glutamate at 2 uM by whole cell patch clamp assay. The essentials: as §1
For assay [6], the target named is T1, Glutamate receptor 3. Nature of the assay: Blockade of whole cell current in GluA3i-G (unknown origin) transfected in HEK293 cells assessed as fractional occupancy at level O1 by measuring ratio at -60 mV in presence of glutamate at 1 uM by whole cell patch clamp assay (RVB = 0.16 +/- 0.059). To be noted: filed as negative allosteric modulator. The essentials: as §1

Assay [7] deals with T1, Glutamate receptor 3. Nature of the assay: Blockade of whole cell current in GluA3i-G (unknown origin) transfected in HEK293 cells assessed as opening of conductance level O4 measured at -60 mV in presence of glutamate at 2 uM by whole cell patch clamp assay. In short, it runs like this: as §1
Assay [8] deals with T1, Glutamate receptor 3. Nature of the assay: Blockade of whole cell current in GluA3i-G (unknown origin) transfected in HEK293 cells assessed as fractional occupancy at level O3 by measuring ratio at -60 mV in presence of glutamate at 1 uM by whole cell patch clamp assay (RVB = 0.44 +/- 0.14). To be noted: filed as negative allosteric modulator. The essentials: as §1
For assay [9], the target named is T1, Glutamate receptor 3. Nature of the assay: Blockade of whole cell current in GluA3i-G (unknown origin) transfected in HEK293 cells measured at -60 mV in presence of glutamate by whole cell patch clamp assay. The essentials: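 Whole-cell GluA3 currents were recorded at Vh −60 mV. Glutamate was applied first, then coapplied with inhibitor. Steady-state responses were normalized to currents in 5 mM glutamate in each of 19 cells, with 3–10 cells per concentration. The concentration–effect curve was fitted assuming simple inhibition.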

Assay [10] addresses T1, Glutamate receptor 3. Nature of the assay: Blockade of whole cell current in GluA3i-G (unknown origin) transfected in HEK293 cells assessed as opening of conductance level O1 measured at -60 mV in presence of glutamate at 1 uM by whole cell patch clamp assay. To be noted: filed as negative allosteric modulator. The essentials: as §1
Assay [11] has as its target T1, Glutamate receptor 3. Nature of the assay: Blockade of whole cell current in GluA3i-G (unknown origin) transfected in HEK293 cells assessed as fractional occupancy at level O3 by measuring ratio at -60 mV in presence of glutamate at 2 uM by whole cell patch clamp assay (RVB = 0.44 +/- 0.14). The note with it: filed as negative allosteric modulator. The essentials:
as §1

Assay [12] deals with T1, Glutamate receptor 3. Nature of the assay: Blockade of whole cell current in GluA3i-G (unknown origin) transfected in HEK293 cells assessed as fractional occupancy at level O1 by measuring ratio at -60 mV in presence of glutamate at 2 uM by whole cell patch clamp assay (RVB = 0.16 +/- 0.059). To be noted: filed as negative allosteric modulator. In short, it runs like this:
as §1

Assay [13] addresses T1, Glutamate receptor 3. Nature of the assay: Blockade of whole cell current in GluA3i-G (unknown origin) transfected in HEK293 cells assessed as fractional occupancy at level O4 by measuring ratio at -60 mV in presence of glutamate at 1 uM by whole cell patch clamp assay (RVB = 0.14 +/- 0.050). To be noted: filed as negative allosteric modulator. The essentials:
as §1

The target in assay [14] is T1, Glutamate receptor 3. Nature of the assay: Blockade of whole cell current in GluA3i-G (unknown origin) transfected in HEK293 cells assessed as opening of conductance level O4 measured at -60 mV in presence of glutamate at 1 uM by whole cell patch clamp assay. In short, it runs like this: as §1
In assay [15] the target is T1, Glutamate receptor 3. Nature of the assay: Blockade of whole cell current in GluA3i-G (unknown origin) transfected in HEK293 cells assessed as fractional occupancy at level C by measuring ratio at -60 mV in presence of glutamate at 1 uM by whole cell patch clamp assay (RVB = 0.037 +/- 0.010). The note with it: filed as negative allosteric modulator. In short, it runs like this: as §1

Assay [16] concerns the target T1, Glutamate receptor 3. Nature of the assay: Blockade of whole cell current in GluA3i-G (unknown origin) transfected in HEK293 cells assessed as fractional occupancy at level C by measuring ratio at -60 mV in presence of glutamate at 2 uM by whole cell patch clamp assay (RVB = 0.037 +/- 0.010). The note with it: filed as negative allosteric modulator. The essentials:
as §1

The target of assay [17] is T1, Glutamate receptor 3. Nature of the assay: Blockade of whole cell current in GluA3i-G (unknown origin) transfected in HEK293 cells assessed as opening of conductance level O1 measured at -60 mV in presence of glutamate at 2 uM by whole cell patch clamp assay. The note with it: filed as negative allosteric modulator. The essentials:
as §1

In assay [18] the target is T1, Glutamate receptor 3. Nature of the assay: Blockade of whole cell current in GluA3i-G (unknown origin) transfected in HEK293 cells assessed as fractional occupancy at level O2 by measuring ratio at -60 mV in presence of glutamate at 2 uM by whole cell patch clamp assay (RVB = 0.23 +/- 0.051). To be noted: filed as negative allosteric modulator. The essentials: as §1

Calls of active or inactive are those of the source. No cut-off for these calls is given here.

T1 sequence (P42263 whole entry): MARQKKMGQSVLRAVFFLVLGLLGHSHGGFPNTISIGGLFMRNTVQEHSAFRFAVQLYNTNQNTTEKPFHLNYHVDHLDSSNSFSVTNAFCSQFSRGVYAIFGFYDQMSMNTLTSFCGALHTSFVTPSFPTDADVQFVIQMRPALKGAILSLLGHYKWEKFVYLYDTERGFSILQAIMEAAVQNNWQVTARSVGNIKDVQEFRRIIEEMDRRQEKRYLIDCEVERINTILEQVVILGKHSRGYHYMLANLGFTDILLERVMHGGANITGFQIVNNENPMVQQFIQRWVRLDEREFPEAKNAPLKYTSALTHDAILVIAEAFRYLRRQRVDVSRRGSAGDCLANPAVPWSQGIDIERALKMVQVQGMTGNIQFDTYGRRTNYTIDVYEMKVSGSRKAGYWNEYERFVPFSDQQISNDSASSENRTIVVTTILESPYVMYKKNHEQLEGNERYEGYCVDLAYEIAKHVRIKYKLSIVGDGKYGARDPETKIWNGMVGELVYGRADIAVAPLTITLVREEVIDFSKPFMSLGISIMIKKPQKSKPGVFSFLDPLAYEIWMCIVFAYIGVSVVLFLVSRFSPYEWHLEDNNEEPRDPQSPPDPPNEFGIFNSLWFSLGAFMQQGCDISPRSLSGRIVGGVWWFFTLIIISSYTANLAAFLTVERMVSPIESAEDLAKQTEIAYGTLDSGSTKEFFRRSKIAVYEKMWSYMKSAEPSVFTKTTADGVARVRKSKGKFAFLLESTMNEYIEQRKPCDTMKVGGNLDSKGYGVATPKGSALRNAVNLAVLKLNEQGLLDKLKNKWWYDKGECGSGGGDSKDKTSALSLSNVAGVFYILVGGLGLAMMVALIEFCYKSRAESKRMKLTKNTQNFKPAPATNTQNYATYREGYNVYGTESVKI

For `N#Cc1ccccc1-c1cc(-c2ccccn2)cn(-c2ccccc2)c1=O` [PERAMPANEL], the result in [1], in [3], in assay [10] and in assay [17] was Active. Further, the Ratio in assay [2] stood at 0.53; in assay [6], 0.3; in assay [8], 0.13; in assay [11], 0.015; in [12], 0.49; in assay [13], 0.001. The Ratio in assay [15] worked out at 0.078; in assay [16] it was 0.23; in [18], 0.25. Moreover, the outcome in [4], in assay [5], in [7] and in assay [14] was inactive. In [9], the IC50 (commonly the concentration that gives 50% inhibition) was 2.1 µM.

These data come from ChEMBL document CHEMBL5257039, “Modulation of AMPA Receptor Gating by the Anticonvulsant Drug, Perampanel” (ACS Med Chem Lett, 2019).
